Compounds with a hit are over-represented: about 3% of the library has one in this group of screens.
TMEM16A inh – inhibitors of mouse TMEM16A calcium-activated chloride channel; normalized B-score (activity score, 25-100; higher = stronger inhibition) at 10 µM; 310,000 tested, 1.2% active; Q8BHY3; HEK293 TMEM16A/YFP iodide influx fluorescence, ionomycin;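 active = ratio plate-corrected score three or more library SD toward inhibition, starting fluorescence score within five deviations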;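 also: score derived from kinetic fluorescence span divided by baseline fluorescence per well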
TMEM16A act – activators or potentiators of mouse TMEM16A chloride channel; AID 623877; 340,000 tested, 0.3% active; B-score at 10 µM; Q8BHY3; HEK293 TMEM16A/YFP-H148Q/I152L, iodide quench fluorescence; active compounds read low;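 active = fluorescence-ratio B-score plate-corrected deviation score at least 3 library SD below zero, with starting fluorescence score within 5 deviations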;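 also: channel opened by trigger with iodide after compound preincubation; score built on the fluorescence ratio of max minus min over baseline; more negative score means more quench and so TMEM16A activation or potentiation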
Kir21 block – inhibitors of mouse Kir2.1 inward-rectifier potassium channel | P35561 | HEK293-Kir2.1, FluxOR thallium flux fluorescence; active compounds read low | B-score at 10 µM | 310,000 tested, 0.85% active | AID 1672;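 active = fluorescence ratio B-score at or below minus 3 SD of library scores, with starting-brightness B-score within 2 SD, cut at about -4.2 in these data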;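 also: channel flux triggered by added potassium and thallium sulfate stimulus; B-score of peak minus minimum fluorescence over baseline after thallium stimulus; more negative B-score means stronger Kir2.1 block with less thallium influx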
SR-BI DiI-HDL act – SR-BI HDL lipid transfer activation; CHO ldlA[mSR-BI] cells, DiI-HDL uptake fluorescence, 3 h; 100 = double the neutral-control signal; activation, % at 12.5 µM; 320,000 tested, 0.096% active;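 active = mean replicate activation of at least 60% and every replicate at or above 60%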
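System: LDL receptor-deficient CHO ldlA cells overexpressing murine SR-BI | Timing: 3 h uptake period with compound, 37 °C | Medium: HEPES-buffered (25 mM, pH 7.4) F12 plus 0.5% BSA | Dosing: Single-point compound dose | Signal: Bottom-read fluorescence, 550/595 nm | Read-out: Retained DiI signal reflecting DiI-HDL uptake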
SR-BI DiI inh – mouse SR-BI HDL lipid transfer inhibition | ldlA[mSR-BI] CHO cells, DiI-HDL uptake fluorescence, 3 h | inhibition, % at 12.5 µM | Q61009 | 320,000 tested, 0.96% active;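 active = mean replicate inhibition of at least 70% and a set share of replicates each scoring 70 or more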
Target sequence (Q61009 whole entry, looked up): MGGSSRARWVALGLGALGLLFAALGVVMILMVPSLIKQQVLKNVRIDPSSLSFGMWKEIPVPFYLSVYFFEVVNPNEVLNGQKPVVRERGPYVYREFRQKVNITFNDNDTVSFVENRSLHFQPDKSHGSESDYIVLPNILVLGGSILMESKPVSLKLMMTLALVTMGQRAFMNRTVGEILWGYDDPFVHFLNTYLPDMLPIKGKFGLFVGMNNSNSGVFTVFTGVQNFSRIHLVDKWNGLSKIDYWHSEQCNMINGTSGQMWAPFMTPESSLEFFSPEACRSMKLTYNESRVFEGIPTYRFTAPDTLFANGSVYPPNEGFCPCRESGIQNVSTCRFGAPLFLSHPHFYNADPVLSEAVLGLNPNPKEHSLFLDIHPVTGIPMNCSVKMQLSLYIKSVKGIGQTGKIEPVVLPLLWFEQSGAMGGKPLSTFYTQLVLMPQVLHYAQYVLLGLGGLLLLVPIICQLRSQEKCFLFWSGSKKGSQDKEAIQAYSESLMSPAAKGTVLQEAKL
DNA FID counter – displaces DNA intercalator in HCV helicase counter-screen | 290,000 tested, 0.17% active | inhibition, % at 7.9 µM | AID 1845 | DNA fluorescent intercalator displacement, fluorescence; in the data active = inhibition above about 37%;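 also: higher means more ethidium bromide displaced from hairpin DNA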
TMEM16A reconf – re-confirmation of mouse TMEM16A chloride channel inhibitors. HEK293 TMEM16A/YFP-H148Q, iodide quench fluorescence; ionomycin added to raise cell calcium. AID 652189. inhibition, % at 10 µM. 2,300 tested, 39% active. shares compounds with TMEM16A inh;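 active = mean duplicate percent inhibition, scaled so buffer wells are 0 and the reference blocker 100, over three buffer SD above buffer mean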
HEK293 Ca mobil – counter-screen for TMEM16A inhibitors: effect on calcium mobilization | shares compounds with TMEM16A inh | TMEM16A/YFP HEK293, Fluo4 calcium mobilization | calcium response (% of ionomycin), % at 10 µM | 2,300 tested, 2% active | AID 652231;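 active = duplicate-averaged calcium signal over 20% of the ionomycin maximum, relative to buffer baseline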;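 also: each well's signal is peak minus trough fluorescence divided by its pre-addition baseline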
Parental YFP cnt – parental YFP-HEK293 iodide quench counter-screen activity; shares compounds with TMEM16A inh; ionomycin; YFP ratio F(max-min)/F0 at 10 µM; 2,300 tested, under 10 active; AID 652233;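 active = yellow fluorescent protein signal ratio exceeding the buffer control mean by over 5 SD of those controls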;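 also: ratio is mean of duplicate wells from kinetic YFP trace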
ClC-1 inh – selectivity of TMEM16A inhibitors: inhibition of rat ClC-1 chloride channel | shares compounds with TMEM16A inh | CHO ClC-1-YFP, iodide influx fluorescence quench; iodide control reads 0, buffer control 100 | ratio percent, % at 10 µM | 2,300 tested, under 10 active;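 active = duplicate-mean ratio percent above the mean of iodide-only control wells, which defines zero, plus 5 of their SD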;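 also: higher percent means stronger block of ClC-1 iodide influx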
Of the large screens only hits and unclear results are named; the others gave an inactive call (follow-up assays come after a bar, where shown).

COC(=O)c1ccc(COc2cccc3c2CCN(Cc2cccc(C)c2)C3=O)o1	TMEM16A inh 25 | TMEM16A reconf 19% | HEK293 Ca mobil inactive | Parental YFP cnt inactive | ClC-1 inh inactive
CC(C)(C)c1cc(OC(=O)C2CCCC2)ccc1O	none
Cc1cc(C)n2nc(SCc3nnc(-c4ccccc4Br)o3)nc2n1	none
CC1=C([N+](=O)[O-])C(c2ccccc2)C2=C(N1)c1ccccc1C2=O (stereo unspecified)	TMEM16A inh 25 | TMEM16A reconf 38% | HEK293 Ca mobil inactive | Parental YFP cnt inactive | ClC-1 inh inactive
Cc1ccc(C(=O)O/N=C2\CC3CCC2(C)C3(C)C)cc1 (stereo unspecified)	TMEM16A inh 25 | TMEM16A reconf inactive | HEK293 Ca mobil inactive | Parental YFP cnt inactive | ClC-1 inh inactive
CCCc1cc(=O)[nH]c(SCC(=O)N2CCCC2=O)n1	none (no result: DNA FID counter)
CCN(CC)S(=O)(=O)c1cccc(-c2nnc(SCc3nc4ccccc4s3)o2)c1	TMEM16A inh 100 | TMEM16A reconf 18.0% | HEK293 Ca mobil inactive | Parental YFP cnt inactive | ClC-1 inh inactive
CCCc1ccc(OCc2ccc(C(=O)N3CCCC3)o2)cc1	TMEM16A inh 100 (no result: SR-BI DiI-HDL act, SR-BI DiI inh) | TMEM16A reconf 61.5% | HEK293 Ca mobil inactive | Parental YFP cnt inactive | ClC-1 inh inactive
CC(C)(C)c1ccc(-c2noc(CCC(=O)Nc3cccnc3)n2)cc1	TMEM16A inh 100 | TMEM16A reconf 18.0% | HEK293 Ca mobil inactive | Parental YFP cnt inactive | ClC-1 inh inactive
O=C(CCC(=O)OCC(=O)c1ccc(F)cc1)NC1CCCCC1	TMEM16A inh 25 (no result: SR-BI DiI-HDL act, SR-BI DiI inh) | TMEM16A reconf inactive | HEK293 Ca mobil inactive | Parental YFP cnt inactive | ClC-1 inh inactive
CCOC(=O)C1CCN(C(=O)COC(=O)CNC(=O)c2ccc(C(C)(C)C)cc2)CC1	none (no result: TMEM16A inh, Kir21 block, DNA FID counter)
CC12CC(c3ccccc3O1)N(C(=O)c1ccco1)C(=S)N2c1ccc(F)cc1 (stereo unspecified)	none | TMEM16A reconf inactive | HEK293 Ca mobil inactive | Parental YFP cnt inactive | ClC-1 inh inactive
CC1Cc2cc(/C(O)=C3/C(=O)C(=O)N(CCCn4ccnc4)C3c3ccc(F)cc3)ccc2O1 (stereo unspecified)	none
Nc1ncnc2c1ncn2[C@@H]1O[C@H](CO)C[C@H]1O	TMEM16A inh 100 (no result: DNA FID counter) | TMEM16A reconf inactive | HEK293 Ca mobil inactive | Parental YFP cnt inactive | ClC-1 inh inactive
O=C(c1ccc(COc2ccc(Br)cc2)o1)N1N=C(C(F)F)CC1(O)C(F)F (stereo unspecified)	none
COc1ccc(S(=O)(=O)NC2CC(=O)N(c3ccccc3)C2)cc1C (stereo unspecified)	none (no result: DNA FID counter)
O=C(Nc1cc(C(F)(F)F)ccc1Cl)C(Sc1ccccn1)c1ccccc1 (stereo unspecified)	TMEM16A inh 25 | TMEM16A reconf inactive | HEK293 Ca mobil inactive | Parental YFP cnt inactive | ClC-1 inh inactive
Cc1ccc(-n2nc3c(N4CCC(C(=O)NCCc5cccs5)CC4)nnc(C)c3c2C)cc1	none
CC(C)(C)c1ccc(OCC(=O)Nc2ccc(C(=O)Nc3ccccc3C(=O)O)cc2)cc1	TMEM16A inh 25 | TMEM16A reconf 56% | HEK293 Ca mobil 42% | Parental YFP cnt inactive | ClC-1 inh inactive

Screening data deposited in PubChem by several laboratories.
